Results on 5 compounds are retold here after ChEMBL document CHEMBL1157291, “Discovery of bacterial fatty acid synthase inhibitors from a Phoma species as antimicrobial agents using a new antisense-based strategy” (J Nat Prod, 2006).

SMILES strings stand for the structures. ≈ marks a conversion by molar mass, not a printed value. Where only a bound is given, the exact number is not on record here.

The subject of experiment [1] is Staphylococcus aureus. Briefly: Antimicrobial activity against Staphylococcus aureus MB2865 after 20 hrs. Format: functional. In outline: (§1)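 MIC determination: cells inoculated at 10^5 CFU/mL, incubated at 37 °C for 20 h with 2-fold serial dilutions of compound in growth medium; MIC taken as lowest concentration inhibiting growth.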
The test system of experiment [2] is Escherichia coli. Description: Antimicrobial activity against wild type Escherichia coli after 20 hrs. Format: functional. The gist of the method:
(§2)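 Broth MIC: cells at 10^5 CFU/mL were incubated at 37 °C for 20 h with 2-fold serial dilutions of compound in growth medium. The MIC was taken as the lowest concentration inhibiting growth.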

Experiment [3] deals with Staphylococcus aureus. Description: Antimicrobial activity against Staphylococcus aureus RN450 transfected with plasmid SI-1941 bearing antisense to FabF assessed as drug level at which a zone formation after 18 hrs. Format: functional. In outline:
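Agar two-plate differential sensitivity assay: S. aureus RN450 carrying fabF antisense plasmid, with a vector-only control strain. Overnight LB cultures with 34 µg/mL chloramphenicol at 37 °C were inoculated 1:1000 (of OD 3.0) into LB agar with 0.2% glucose and 15 µg/mL chloramphenicol, plus 50 mM xylose for the antisense strain only. Samples were added to wells and incubated 18 h at 37 °C. MDC is the lowest 2-fold dilution giving a zone in the sensitive strain with a 5 mm zone differential over the control strain.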

The subject of experiment [4] is Staphylococcus aureus. Briefly: Antimicrobial activity against methicillin-resistant Staphylococcus aureus COL after 20 hrs. It counts as functional. In outline: as §1
Experiment [5] in a line: Inhibition of Staphylococcus aureus FAS2. The gist of the method:
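Partially purified S. aureus protein containing all FAS enzymes (1.26 µg) was preincubated 20 min at room temperature with serial dilutions of compound. Reactions were started with [2-14C]malonyl-CoA (4 µM final), run 90 min at 37 °C, stopped with perchloric acid, and read by scintillation in phospholipid-coated flash plates. IC50 was determined.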

Experiment [6] has as its system Escherichia coli. Briefly: Antimicrobial activity against envA transfected Escherichia coli after 20 hrs. It counts as functional. The gist of the method: as §2
The subject of experiment [7] is Enterococcus faecium. Description: Antimicrobial activity against vancomycin-resistant Enterococcus faecium CL5791 after 20 hrs. Format: functional. The gist of the method:
as §1

The subject of experiment [8] is Enterococcus faecalis. Description: Antimicrobial activity against vancomycin-sensitive Enterococcus faecalis CL8516 after 20 hrs. It counts as functional. In outline: as §2

A word on the MIC: it is the lowest concentration that inhibits growth of the organism. The low end stands for greater potency, the high end for weaker potency. A word on the IC50: it is the concentration that gives 50% inhibition. Read a low IC50 as higher potency. Take `CCCC#CC#CC=C=CCCCCCCC(=O)O` [PHOMALLENIC ACID B]: the MIC was 7.8 µg/mL (≈ 30.2 µM) in experiment [1]; greater than 100 µg/mL in experiment [2]; 12.5 µg/mL (≈ 48.4 µM) in experiment [4]; 25 µg/mL (≈ 96.8 µM) in experiment [6]; greater than 100 µg/mL in experiment [7]; greater than 100 µg/mL in experiment [8]. Moreover, in experiment [3], the Activity is 0.31 µg/mL. This compound yielded a half-maximal inhibitory concentration (IC50) in experiment [5] of 3.4 µg/mL (≈ 13.2 µM).

Turning to `CCCC#CC#CC=C=CCCCCCCCC(=O)O` [PHOMALLENIC ACID C], the MIC is 3.9 µg/mL (≈ 14.3 µM) in experiment [1]; greater than 100 µg/mL in experiment [2]; 3.9 µg/mL (≈ 14.3 µM) in experiment [4]; 12.5 µg/mL (≈ 45.9 µM) in experiment [6]; greater than 100 µg/mL in experiment [7]; greater than 100 µg/mL in experiment [8]. Besides, in experiment [3], the Activity was determined as 0.15 µg/mL. The same compound displayed a half-inhibitory concentration (IC50) in experiment [5] of 0.77 µg/mL (≈ 2.83 µM).

`C=C/C(C)=C/[C@@]1(C)SC(=O)C(C)=C1O` [THIOLACTOMYCIN]: the MIC in experiment [2] was greater than 250 µg/mL; in experiment [4], 64 µg/mL (≈ 304 µM); in experiment [6], greater than 250 µg/mL; in experiment [7], greater than 250 µg/mL; in experiment [8] it was greater than 250 µg/mL.

As for `C/C=C/C/C=C/CCC(=O)[C@H]1O[C@H]1C(N)=O` [CERULENIN], in experiment [1], 64 µg/mL (≈ 287 µM) was the least that counted as inhibitory (MIC). Also, the Activity in experiment [3] amounted to 32 µg/mL. In experiment [5], this compound registered an IC50 of 1.5 µg/mL (≈ 6.72 µM).

As for `CCC(O)C#CC#CC=C=CCCCCC(=O)O` (configuration not stated) [PHOMALLENIC ACID A], the MIC is 250 µg/mL (≈ 1010 µM) in experiment [1]; greater than 250 µg/mL in experiment [2]; 250 µg/mL (≈ 1010 µM) in experiment [4]; 31.3 µg/mL (≈ 127 µM) in experiment [6]; greater than 250 µg/mL in experiment [7]; greater than 250 µg/mL in experiment [8]. In addition, the Activity in experiment [3] is 0.63 µg/mL. In experiment [5], this compound came in with a half-inhibitory concentration (IC50) of 22 µg/mL (≈ 89.3 µM).
